From ChEMBL document CHEMBL1152565, “Furo[3',2':3,4]naphtho[1,2-d]imidazole derivatives as potential inhibitors of inflammatory factors in sepsis” (Bioorg Med Chem, 2009) come the findings set out here.

One data set concerns Neutrophil. Nature of the data set: Inhibition of fMLP-induced superoxide generation in Sprague-Dawley rat neutrophils. The data set is classed as functional, cell-based. Put shortly:
(§1)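 Sprague-Dawley rat peripheral blood neutrophils preincubated with compound 5 min at 37 °C, then stimulated 30 min with fMLP (0.3 μM)/CB (5 μg/mL) or PMA (3 nM) in presence of cytochrome c. Superoxide quantified as superoxide dismutase-inhibitable cytochrome c reduction. Final DMSO <0.5% (v/v). IC50 as means ± SE, at least three separate experiments.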

Data set [1] is filed under the species Rattus norvegicus. Description: Inhibition of PMA-induced superoxide generation in Sprague-Dawley rat neutrophils. The data set is classed as functional. To be noted: Neutrophil. The method, boiled down: as §1
In data set [2] the test system is RAW264.7. Nature of the data set: Inhibition of LPS-induced nitric oxide accumulation in mouse RAW264.7 cells. The data set is classed as functional, cell-based. The method, boiled down:
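RAW 264.7 macrophages grown in DMEM with 5% FBS at 37 °C, 5% CO2, and stimulated with LPS. Nitrite accumulated in medium read with Griess reagent (sulfanilamide/N-(1-naphthyl)ethylenediamine in phosphoric acid, 5 min) at OD550 against sodium nitrite standard in culture medium. IC50 as means ± SE of at least three experiments.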

A short description of data set [3]: Antiinflammatory activity against Sprague-Dawley rat neutrophils assessed as inhibition of fMLP/cytochalasin B-induced beta-glucuronidase release. The data set is classed as functional, cell-based. The following applies: Neutrophil. Put shortly:
(§2)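 Rat (Sprague-Dawley) peripheral blood neutrophils incubated with test compound 5 min at 37 °C, then stimulated with fMLP (0.3 μM)/cytochalasin B (5 μg/ml) for 45 min. β-Glucuronidase and lysozyme measured in supernatant. Compound stocks in DMSO; final DMSO <0.5% (v/v). Means ± SE of at least three separate experiments.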

The subject of data set [4] is RAW264.7. Description: Inhibition of LPS-induced iNOS protein expression in mouse RAW264.7 cells after 2 hrs by Western blot. The data set is classed as functional, cell-based. The method, boiled down: (§3)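 RAW 264.7 cells (5×10^5 cells/well) pretreated with compound 2 h, then stimulated with LPS 0.1 μg/mL for 24 h. Lysed in RIPA buffer, protein measured by Bradford, 15 μg run on 8% SDS–PAGE and immunoblotted for iNOS with ECL detection. Bands quantified densitometrically relative to β-actin.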
In general terms: A western blot detects proteins with antibodies after separation by electrophoresis.

A short description of data set [5]: Antiinflammatory activity against Sprague-Dawley rat neutrophils assessed as inhibition of fMLP/cytochalasin B-induced lysozyme release. The data set is classed as functional, cell-based. To be noted: Neutrophil. Put shortly: as §2
For data set [6], the system named is RAW264.7. Nature of the data set: Cytotoxicity against mouse RAW264.7 cells up to 10 uM after 24 hrs by methylene blue assay. The data set is classed as cell-based. The following applies: raw264.7, 24 h. The method, boiled down: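 RAW 264.7 cells seeded at 2×10^5 cells/well, given LPS plus various compound concentrations for 24 h. Stained with 1% methylene blue for 40 min, washed, dye released with 1% sarcosyl for 4 h, absorbance read at 570 nm. LPS-treated cells without compound set as 100% survival.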

Data set [7] relates to Rattus norvegicus. Description: Inhibition of sepsis-induced PGE2 production in cecal ligation and puncture Sprague-Dawley rat model serum at 10 mg/kg, ip treated 1 hr before surgery measured after 24 hrs of surgery by ELISA. The data set is classed as functional. The following applies: route intraperitoneal. Put shortly: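 Sprague-Dawley rats aged 6–8 weeks (3–4 per group) pretreated intraperitoneally with 10 mg/kg compound or hydrocortisone 1 h before cecal ligation and puncture, saline-resuscitated after. Blood taken from portal vein 24 h post-surgery, centrifuged 3000 rpm 20 min, serum stored at -70 °C. PGE2 measured by ELISA; average of three independent studies.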
Background: In an ELISA, binding on a coated surface is turned into a signal by an enzyme label.

The test system of data set [8] is Rattus norvegicus. Nature of the data set: Inhibition of iNOS mRNA expressing in cecal ligation and puncture Sprague-Dawley rat model at 10 mg/kg, ip treated 1 hr before surgery measured after 24 hrs of surgery by PCR amplification. The data set is classed as functional. The following applies: route intraperitoneal. The method, boiled down: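 Sprague-Dawley rats aged 6–8 weeks, 3–4 per group, given compound or hydrocortisone 10 mg/kg by intraperitoneal injection 1 h before cecal ligation and puncture. Resuscitated with 1 mL normal saline after surgery; sham animals handled identically. Lung tissue collected 24 h post-surgery; iNOS mRNA band intensities normalized to GAPDH.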

The subject of data set [9] is RAW264.7. Nature of the data set: Inhibition of LPS-induced iNOS protein expression in mouse RAW264.7 cells at 5 uM after 2 hrs by Western blot. The data set is classed as functional, cell-based. The method, boiled down: as §3

Activity calls are given as the source filed them. The calls are words filed in the database; no cut-off is given here. Where only a bound is given, the exact number is not on record here.

The term IC50 denotes the concentration that inhibits the measured activity by half. Take `c1ccc2c(c1)[I+]c1ccccc1-2` [DIPHENYLENEIODONIUM CHLORIDE]: the IC50 in the data set on Neutrophil worked out at 5.2 µM; in the data set filed under Rattus norvegicus [1], 4.3 µM.
Take `c1coc(-c2nc3c4ccccc4c4occc4c3[nH]2)c1`: the 50% inhibitory concentration (IC50) in the data set with RAW264.7 [2] was 11.9 µM; in data set [3] it was 11.3 µM; in data set [5], 19.5 µM; in the data set with Neutrophil, > 30 µM; in the data set filed under Rattus norvegicus [1], > 30 µM. In the data set on RAW264.7 [4], the inhibition result was “Dose-dependent effect”. Moreover, the Activity result in the data set with RAW264.7 [6] is “Non-toxic”.
Consider `c1ccc(-c2nc3c4ccccc4c4occc4c3[nH]2)cc1`, for which the IC50 in the data set with RAW264.7 [2] is > 10 µM; in data set [3] it was 11.4 µM; in data set [5], 16.3 µM; in the data set with Neutrophil, > 30 µM; in the data set listed under Rattus norvegicus [1] it was > 30 µM.
In general, inhibition in vivo refers to the relative decrease from the control value, in per cent. For the compound `O=[N+]([O-])c1ccc(/C=C/c2nc3c4ccccc4c4occc4c3[nH]2)o1`, the inhibition in vivo at 10 mg/kg was found to be 150% in the data set on Rattus norvegicus [7] and 30% with Rattus norvegicus [8]. The IC50 in the data set with RAW264.7 [2] was 1.3 µM; in [3] it was > 30 µM; in data set [5] it was > 30 µM; in the data set on Neutrophil it was > 30 µM; in the data set listed under Rattus norvegicus [1] it was > 30 µM. Moreover, in the data set on RAW264.7 [4], the inhibition entry is “Dose-dependent effect”. Besides, the inhibition result in the data set on RAW264.7 [9] is “Active”. Also, in the data set on RAW264.7 [6], the Activity entry is recorded as “Non-toxic”.
Regarding `CC(=N)NCc1cccc(CN)c1` [1400W], the IC50 with RAW264.7 [2] was 2.7 µM.
For the compound `O=Cc1ccc(-c2nc3c4ccccc4c4occc4c3[nH]2)cc1`, the IC50 with RAW264.7 [2] is > 10 µM; in data set [3] it was 5 µM; in data set [5], 7.4 µM; with Neutrophil, > 30 µM; in the data set listed under Rattus norvegicus [1], > 30 µM.
On to `O=[N+]([O-])c1ccc(-c2nc3c4ccccc4c4occc4c3[nH]2)cc1`, for which the concentration for half-maximal inhibition (IC50) in the data set on RAW264.7 [2] is > 10 µM; in data set [3] it was > 10 µM; in [5] it was > 10 µM; with Neutrophil it was > 30 µM; in the data set listed under Rattus norvegicus [1], > 30 µM.
With `c1ccc2c(c1)c1nc[nH]c1c1ccoc21`, the IC50 (in the data set with RAW264.7 [2]; in [3]; in data set [5]; in the data set with Neutrophil; in the data set filed under Rattus norvegicus [1]) was > 30 µM throughout.
As to `O=[N+]([O-])c1ccc(-c2nc3c4ccccc4c4occc4c3[nH]2)o1`, the IC50 was 1.5 µM in the data set with RAW264.7 [2]; > 30 µM in data set [3]; > 30 µM in [5]; > 30 µM with Neutrophil; > 30 µM in the data set filed under Rattus norvegicus [1]. Besides, the inhibition entry with RAW264.7 [4] was “Dose-dependent effect”. For the same compound, in the data set with RAW264.7 [6], the Activity entry is “Non-toxic”.
Turning to `CN1CCN(CCCN2c3ccccc3Sc3ccc(C(F)(F)F)cc32)CC1` [TRIFLUOPERAZINE], the half-inhibitory concentration (IC50) came out at 12.5 µM in data set [3] and 11.9 µM in data set [5].
